# A1 apoptosis 2 – A1 inhibitors via caspase activation, primary screen, cell-based, luminescence, HTS, two replicates | MEF A1-2A-BIM cells, caspase-Glo luminescence, 3 h; percent of clofoctol response, DMSO zero | caspase activation, % (test concentration not listed) | 24,000 tested, under 10 active; in the data active = caspase activation above about 5.9%; inconclusive = no clear call, values can overlap the other calls; inactive = below about 2.2%
#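 Evaluation: Caspase-3/7 activity from luminescence increase | Assay system: A1-2A-BIM mouse embryonic fibroblasts | Quantity: 2500 MEF cells/well | Medium: RPMI-1640 plus 10% FBS | Detection: Caspase-Glo 3/7 luminescence, 1 h at room temperature | Dosing: 50 nL compound per well, pinned | Timing: Cells settled overnight, compound exposure 3 h at 37 °C, 5% CO2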
# T cruzi intra – inhibitors of intracellular Trypanosoma cruzi, primary screen, cell-based, plate reader, single point, set 2; intracellular Trypanosoma cruzi in host cells; activity score (inhibition), % at 5.01 µM; hit rate 4.9% among 22,000; AID 651903, 2012; in the data active = activity score above about 55%; inconclusive = no clear call, values can overlap the other calls;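 note: parasites and compound incubated about four days before reading; 0% = median of neutral control wells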
# INS-1E ATP HTS – protection of INS-1E cells from cytokine death, primary screen, ATP luminescence, single point. INS-1E cytokine-induced death, 48 h; normalised: neutral wells 0, positive control 100. protection from cytokine-induced ATP loss, % at 10 µM. hit rate 0.1% among 20,000;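 active = mean replicate protection from cytokine-induced ATP loss at least 50% and at least 75% of replicates each reaching 50%; inconclusive = meets only one of the two criteria, mean or replicate share; inactive = fails both the mean and replicate share criteria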
#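 Material: INS-1E rat cells; Quantity: 8000 cells/well; Buffer or medium: phenol-red-free RPMI with 5% fetal bovine serum; Probe or stimulus: cytokine cocktail of IFN-γ, TNF-α and IL-1β; Compound dosing: single test concentration per compound, delivered by pin transfer; Incubation: 48 h co-treatment, 10 min post-lysis read; Signal: CellTiter-Glo luminescence.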
# Active calls of the source: *; ? = inconclusive; nt = no result shown. Only a selection was taken, and hits are over-represented in it overall.
SMILES,A1 apoptosis 2,T cruzi intra,INS-1E ATP HTS
COC(=O)C(CC#Cc1ccc2c(c1)[C@]1(C(=O)N2)[C@H](C(=O)N2CCCCCCC2)[C@H]2C(=O)O[C@H](c3ccccc3)[C@H](c3ccccc3)N2[C@@H]1c1ccc(O)cc1)C(=O)OC,-0.3,nt,nt
Cc1noc(C)c1NC(=O)N(C)C[C@@H]1OCCCC[C@@H](C)Oc2ccc(NC(=O)Cc3ccccc3)cc2C(=O)N([C@@H](C)CO)C[C@@H]1C,0.3,nt,nt
Cc1ccc(S(=O)(=O)N(C)C[C@H]2Oc3ccc(N(C)C)cc3CC(=O)N([C@H](C)CO)C[C@@H]2C)cc1,-1.0,nt,nt
C[C@@H]1CN([C@H](C)CO)C(=O)c2cccc(NC(=O)c3ccncc3)c2O[C@@H]1CN(C)Cc1ccccc1,1.7,-12.0,-0.4
Cn1cc(/C=N/NC(=O)c2cccc(C(=O)NO)c2)c2ccccc21,1.3,-2.4,-1.8
O=C(N/N=C/C(Br)=C/c1ccccc1)c1ccccn1,nt,-66.9,17.1
COC(=O)CCCCCCC(=O)N/N=C/c1ccc(-c2ccccc2)c(F)c1,-1.6,1.1,4.5
O=C(CCCCCCC(=O)Nc1ccccc1O)N/N=C/c1ccco1,-0.1,-4.5,2.2
COc1ccc(NC(=O)Nc2cccc3c2O[C@H](CN(C)Cc2ccc(C(=O)Nc4ccccc4N)cc2)[C@H](C)CN([C@H](C)CO)C3=O)cc1,nt,61.3*,9.3
C[C@@H]1CN([C@@H](C)CO)C(=O)c2cc(NC(=O)Nc3ccc(F)cc3)ccc2O[C@@H](C)CCCCO[C@H]1CN(C)CC1CC1,0.9,nt,nt
C[C@H]1CN([C@@H](C)CO)C(=O)Cc2cc(NC(=O)Cc3ccccc3)ccc2O[C@H]1CN(C)Cc1ccc(C(F)(F)F)cc1,-1.1,68.7*,13.3
O=C1c2ccccc2C(=O)N1CC1CCN(Cc2cccc(OCCO)c2)CC1,0.6,nt,nt
C[C@H](CO)N1C[C@H](C)[C@H](CN(C)Cc2ccc(Cl)c(Cl)c2)Oc2ccc(NC(=O)Nc3ccc4c(c3)OCO4)cc2CC1=O,0.3,80.0*,-27.6
Cc1noc(C)c1S(=O)(=O)Nc1ccc2c(c1)CC(=O)N([C@H](C)CO)C[C@H](C)[C@@H](CN(C)Cc1ccc(C(=O)Nc3ccccc3N)cc1)O2,-0.5,nt,nt
COc1ccc(S(=O)(=O)N(C)C[C@@H]2Oc3c(NC(=O)Nc4ccc(C(F)(F)F)cc4)cccc3C(=O)N([C@H](C)CO)C[C@@H]2C)cc1,nt,74.5*,-101.1
COc1ccc(S(=O)(=O)N(C)C[C@H]2Oc3c(NC(=O)Nc4ccc(C(F)(F)F)cc4)cccc3C(=O)N([C@@H](C)CO)C[C@H]2C)cc1,-0.3,67.1*,-101.9
O=C(NO)c1cccc(C(=O)N/N=C/c2ccc(Oc3ccccc3)cc2)c1,-2.7,-9.7,-4.4
O=C(N/N=C/c1cccc(Oc2ccccc2)c1)c1ccccn1,nt,5.6,10.1
C[C@@H]1CN([C@@H](C)CO)C(=O)Cc2cc(NC(=O)c3ccncc3)ccc2O[C@@H]1CN(C)Cc1ccccc1,nt,0.4,1.1
C[C@@H]1CN([C@H](C)CO)C(=O)c2cccc(NC(=O)c3nc4ccccc4s3)c2O[C@H]1CN(C)C(=O)Nc1ccc(C(F)(F)F)cc1,1.3,60.7*,-1.7
COc1ccc(S(=O)(=O)Nc2ccc3c(c2)CC(=O)N([C@H](C)CO)C[C@@H](C)[C@@H](CN(C)Cc2ccc(C(=O)Nc4ccccc4N)cc2)O3)cc1,0.3,50.1,-18.2
C[C@@H]1CN([C@H](C)CO)C(=O)c2cccc(NC(=O)c3ccncc3)c2O[C@@H]1CN(C)Cc1ccc2c(c1)OCO2,-0.2,-8.1,-5.8
C[C@H](CO)N1C[C@H](C)[C@H](CN(C)Cc2ccc(C(=O)Nc3ccccc3N)cc2)Oc2ccc(NS(=O)(=O)c3cccs3)cc2C1=O,nt,65.4*,11.0
C[C@@H]1CN([C@@H](C)CO)C(=O)c2cccc(NC(=O)Nc3ccc(F)cc3)c2O[C@H]1CN(C)C(=O)Nc1ccc2c(c1)OCO2,nt,3.9,-2.5
O=C(Cc1ccccc1)OC(C(=O)NCc1ccccc1)c1ccco1 (stereo unspecified),-0.8,nt,nt
SMILES,A1 apoptosis 2,T cruzi intra,INS-1E ATP HTS
COc1cc(Br)c(/C=N/NC(=O)c2cccc(C(=O)NO)c2)cc1OC,1.8,-3.1,-4.7
COc1cccc(-c2cnc3c(c2)C(=O)N([C@H](C)CO)C[C@H](C)[C@H](CN(C)C)O3)c1,0.9,75.9*,nt
Cc1noc(C)c1S(=O)(=O)Nc1ccc2c(c1)CC(=O)N([C@H](C)CO)C[C@@H](C)[C@@H](CN(C)Cc1ccc(C(=O)Nc3ccccc3N)cc1)O2,-0.2,69.0*,-2.2
C[C@H](CO)N1C[C@H](C)[C@@H](CN(C)Cc2ccc(Oc3ccccc3)cc2)Oc2c(NC(=O)NC3CCCCC3)cccc2C1=O,nt,69.8*,-16.4
C[C@H]1CN([C@@H](C)CO)C(=O)c2cccc(NS(=O)(=O)c3ccccc3)c2O[C@@H]1CN(C)Cc1ccc(Oc2ccccc2)cc1,-0.9,12.9,-4.4
C[C@@H]1CN([C@H](C)CO)C(=O)Cc2cc(NC(=O)NC3CCCCC3)ccc2O[C@H]1CN(C)Cc1ccc(-c2ccccc2)cc1,nt,75.0*,-26.9
COc1ccc(CN(C)C[C@@H]2OCCCC[C@@H](C)Oc3ccc(NC(=O)Nc4ccc(C(F)(F)F)cc4)cc3C(=O)N([C@H](C)CO)C[C@@H]2C)cc1,nt,62.8*,-32.4
C[C@@H]1CN([C@@H](C)CO)C(=O)Cc2cc(NC(=O)Nc3ccc4c(c3)OCO4)ccc2O[C@H]1CN(C)Cc1ccc2c(c1)OCO2,1.0,nt,nt
O=C(N/N=C/c1cccc2ccccc12)c1ccccn1,-6.0,-16.4,3.6
C[C@H]1CN([C@@H](C)CO)C(=O)c2cccc(NC(=O)c3cnccn3)c2O[C@@H]1CN(C)Cc1ccc(Cl)c(Cl)c1,nt,-11.2,-8.2
O=C(NO)c1cccc(C(=O)N/N=C/c2ccccc2Br)c1,-4.1,-5.3,-7.7
C[C@H](CO)N1C[C@H](C)[C@H](CN(C)S(=O)(=O)c2ccc(Cl)cc2)Oc2c(NC(=O)CCCCCC(=O)Nc3ccccc3N)cccc2C1=O,1.0,73.7*,10.1
COc1ccc(S(=O)(=O)N(C)C[C@@H]2Oc3c(NC(=O)Nc4cccc5ccccc45)cccc3C(=O)N([C@H](C)CO)C[C@@H]2C)cc1,-0.1,-4.8,10.8
C[C@@H]1CN([C@H](C)CO)C(=O)Cc2cc(NC(=O)Cc3cn(C)c4ccccc34)ccc2O[C@@H]1CN(C)Cc1ccc(C(=O)Nc2ccccc2N)cc1,1.0,72.0*,-7.7
COc1ccc(NC(=O)Nc2cccc3c2O[C@@H](CN(C)Cc2ccc(Oc4ccccc4)cc2)[C@@H](C)CN([C@@H](C)CO)C3=O)cc1,-0.9,35.5,-38.6
COc1ccc(NC(=O)Nc2cccc3c2O[C@@H](CN(C)Cc2ccc(C(=O)Nc4ccccc4N)cc2)[C@@H](C)CN([C@@H](C)CO)C3=O)cc1,-0.8,38.5,-23.2
CCO[C@@H]1OC(C(=O)N2CCCCCCC2)=C[C@H](C)[C@H]1CCCO,0.1,nt,nt

# Assay outcomes as filed in PubChem.
